Our source for the Activity values is ChEMBL document CHEMBL3297668, “Synthesis of truncated analogues of preptin-(1–16), and investigation of their ability to stimulate osteoblast proliferation” (Bioorg Med Chem, 2014).

The source made the active and inactive calls. The calls are words filed in the database; no cut-off is given here. Where a SMILES comes first, the peptide text is derived from it.

The first test concerns Osteoblast. The test is described as follows: Stimulation of proliferation of foetal rat osteoblasts at 10 '-10 to 10 '-8 M after 18 to 24 hrs by [3H]-thymidine incorporation assay relative to control. It is filed as functional, cell-based. A digest of the protocol: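 Osteoblasts from 20-day fetal rat calvariae (collagenase digests 3 and 4) were expanded in FBS medium with ascorbate-2-phosphate, seeded at 2.5 × 10⁴ cells/well in 5% FBS/MEM for 24 h, then growth-arrested 24 h in 0.1% BSA/5 µg/mL ascorbate-2-phosphate. Peptide treatment 24 h, with [³H]-thymidine pulse over the final 6 h. Result expressed as treatment/vehicle ratio. 6 wells/group, 3–4 experiments, ANOVA with Dunnett's test.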
A general note: Uptake of a labelled nucleoside into DNA is a usual measure of proliferation.
In the case of `CC(=O)N[C@@H](CC(=O)O)C(=O)N[C@H](C(=O)N[C@@H](CO)C(=O)N[C@H](C(N)=O)[C@@H](C)O)C(C)C` (Ac-DVST-NH2), the result was inactive. Same read-out and setting: the result for `CC(=O)N[C@@H](CC(=O)O)C(=O)N[C@H](C(=O)N[C@@H](CO)C(=O)N[C@H](C(=O)O)[C@@H](C)O)C(C)C` (Ac-DVST-OH) reads “inactive”; that for `CC(=O)N[C@@H](Cc1ccccc1)C(=O)N1CCC[C@H]1C(=O)N[C@@H](CCCNC(=N)N)C(=O)N[C@@H](Cc1ccc(O)cc1)C(N)=O` (Ac-FPRY-NH2), “Active”. On the same count and under the same terms, for `CC(=O)N[C@@H](Cc1ccccc1)C(=O)N1CCC[C@H]1C(=O)N[C@@H](CCCNC(=N)N)C(=O)N[C@@H](Cc1ccc(O)cc1)C(=O)O` (Ac-FPRY-OH) the value was “inactive”; for `CC(C)[C@H](NC(=O)[C@@H](N)CC(=O)O)C(=O)N[C@@H](CO)C(=O)N[C@H](C(N)=O)[C@@H](C)O` (H-DVST-NH2), “inactive”; for `CC(C)[C@H](NC(=O)[C@@H](N)CC(=O)O)C(=O)N[C@@H](CO)C(=O)N[C@H](C(=O)O)[C@@H](C)O` (H-DVST-OH), “inactive”. The same measure, in the same setting: for `N=C(N)NCCC[C@H](NC(=O)[C@@H]1CCCN1C(=O)[C@@H](N)Cc1ccccc1)C(=O)N[C@@H](Cc1ccc(O)cc1)C(N)=O` (H-FPRY-NH2) the value was “inactive”. On to `N=C(N)NCCC[C@H](NC(=O)[C@@H]1CCCN1C(=O)[C@@H](N)Cc1ccccc1)C(=O)N[C@@H](Cc1ccc(O)cc1)C(=O)O` (H-FPRY-OH), for which the result was inactive. The same measure, in the same setting: for Ac-DVSTSQAV-NH2 the value was “inactive”; for Ac-DVSTSQAV-OH, “inactive”; for Ac-DVSTSQAVLPDD-NH2, “inactive”. The same measure, in the same setting: the result for Ac-DVSTSQAVLPDD-OH reads “inactive”; that for Ac-DVSTSQAVLPDDFPRY-NH2, “Active”. Same read-out and setting: for Ac-DVSTSQAVLPDDFPRY-OH the value was “inactive”; for Ac-LPDDFPRY-NH2, “inactive”. Consider Ac-LPDDFPRY-OH, for which the outcome was inactive.

Consider Ac-SQAVLPDDFPRY-NH2, for which the outcome was inactive. The same measure, in the same setting: for Ac-SQAVLPDDFPRY-OH the value was “inactive”.

With H-DVSTSQAV-OH, the result was Active. The same measure, in the same setting: the result for H-DVSTSQAVLPDD-NH2 reads “inactive”; that for H-DVSTSQAVLPDD-OH, “inactive”; that for H-DVSTSQAVLPDDFPRY-NH2, “inactive”. Take H-DVSTSQAVLPDDFPRY-OH: the outcome was Active.

Take H-LPDDFPRY-NH2: the outcome was inactive. Still for that read-out and setting: for H-LPDDFPRY-OH the value was “inactive”; for H-SQAVLPDDFPRY-NH2, “inactive”. For the molecule H-SQAVLPDDFPRY-OH, the outcome was inactive.

In another test the test system is Osteoblast. The test is described as follows: Stimulation of differentiation of rat osteoblasts assessed as increase in mineralized bone nodules at 10 '-9 M after 3 weeks using Von Kossa staining by bone nodule formation assay relative to control. It counts as functional, cell-based. Put shortly:
(§1)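 Primary osteoblasts from 20-day fetal rat calvariae (sequential collagenase digests 3 and 4) plated at 5 × 10⁴ cells/well in αMEM/10% FBS plus ascorbate-2-phosphate. At confluence (~3 days), medium switched to MEM/15% FBS with 50 µg/mL L-ascorbic acid-2-phosphate and 10 mM β-glycerophosphate, plus peptide; medium and peptide renewed twice weekly. Dexamethasone positive control. At 21 days, fixed in 10% neutral buffered formalin, Von Kossa stained, mineralized area quantified by image analysis.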
Regarding H-DVSTSQAV-OH, the outcome was Active.

A further test relates to Osteoblast. Briefly: Stimulation of differentiation of rat osteoblasts assessed as increase in mineralized bone nodules at 10 '-10 to 10 '-9 M after 3 weeks using Von Kossa staining by bone nodule formation assay relative to control. It is filed as functional, cell-based. A digest of the protocol: as §1
In the case of `CC(=O)N[C@@H](Cc1ccccc1)C(=O)N1CCC[C@H]1C(=O)N[C@@H](CCCNC(=N)N)C(=O)N[C@@H](Cc1ccc(O)cc1)C(N)=O` (Ac-FPRY-NH2), the outcome was inactive.
